We go through one compound from ChEMBL document CHEMBL1671805, “Biotin ergopeptide probes for dopamine receptors” (J Med Chem, 2011).

What is called Kd is a measure of binding affinity in units of concentration. Read a high Kd as weaker binding.

Activity calls are given as the source filed them. The calls are words filed in the database; no cut-off is given here.

Experiment [1] can be described thus: Displacement of [3H]-SCH23390 from dopamine D1 receptor high binding affinity site in lamb brain striatum membranes at 25 uM. In kind it is cell membranes, Ovis aries, Membrane. An outline of the steps:
(§1)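 Lamb striatal membranes (0.5 mg prot/mL) in 50 mM Tris-HCl pH 7.4 with 10 mM MgCl2 were incubated 2 h at 22 C. Radioligand was 0.9 nM [3H]-SCH23390 (D1) or 0.7 nM [3H]-YM09151-2 (D2). Screens used 25 μM compound; competition used increasing concentrations. Nonspecific binding was taken with 10 μM SCH23390 (D1) or raclopride (D2). Bound ligand was filtered and counted. KD values came from a two-state dimer receptor model fit.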
Background: Loss of bound radioactivity is the signal in a displacement assay; it reports binding, not function.

Experiment [2] is described as follows: Displacement of [3H]-SCH23390 from dopamine D1 receptor low binding affinity site in lamb brain striatum membranes at 25 uM. It counts as cell membranes, Ovis aries, Membrane. An outline of the steps:
as §1

Experiment [3] can be described thus: Displacement of [3H]-YM09151-2 from dopamine D2 receptor high binding affinity site in lamb brain striatum membranes at 25 uM. It counts as cell membranes, Ovis aries, Membrane. In short, it runs like this:
as §1

Experiment [4] is described as follows: Displacement of [3H]-YM09151-2 from dopamine D2 receptor low binding affinity site in lamb brain striatum membranes at 25 uM. It counts as cell membranes, Ovis aries, Membrane. In short, it runs like this: as §1
Experiment [5] deals with D(1A) dopamine receptor (Homo sapiens) (UniProt P21728). The experiment in a line: Agonist activity at human dopamine D1 receptor expressed in CHO cells assessed as increase of ERK1/2 phosphorylation. In kind it is functional, cell-based. In short, it runs like this: (§2)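 Transiently transfected CHO cells (human D1R for D1 lines, D2R for D2 lines; 2 μg cDNA, PEI) were serum-starved 16 h. They were optionally pretreated 5 min with 5 or 50 μM antagonist (SCH23390 for D1R, raclopride for D2R), then given increasing ligand concentrations for 5 min. Lysates were western-blotted for phospho-ERK1/2 or P-Ser473Akt, normalized to total ERK. Mean ± SEM of four independent experiments.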

In experiment [6] the target is D(2) dopamine receptor (Homo sapiens) (UniProt P14416). Description: Agonist activity at human dopamine D2 receptor expressed in CHO cells assessed as increase of ERK1/2 phosphorylation. It counts as functional, cell-based. In short, it runs like this: as §2
Experiment [7] deals with D(1A) dopamine receptor (Homo sapiens) (UniProt P21728). The experiment in a line: Agonist activity at human dopamine D1 receptor expressed in CHO cells assessed as increase of ERK1/2 phosphorylation in presence of SCH23390. It counts as functional, cell-based. An outline of the steps: as §2
In experiment [8] the target is D(2) dopamine receptor (Homo sapiens) (UniProt P14416). Description: Agonist activity at human dopamine D2 receptor expressed in CHO cells assessed as increase of ERK1/2 phosphorylation in presence of raclopride. It counts as functional, cell-based. In short, it runs like this:
as §2

For experiment [9], the target named is D(1A) dopamine receptor (Homo sapiens) (UniProt P21728). Description: Agonist activity at human dopamine D1 receptor expressed in CHO cells assessed as decrease of Akt phosphorylation at Ser473. In kind it is functional, cell-based. An outline of the steps: as §2
In experiment [10] the target is D(2) dopamine receptor (Homo sapiens) (UniProt P14416). Description: Agonist activity at human dopamine D2 receptor expressed in CHO cells assessed as decrease of Akt phosphorylation at Ser473. In kind it is functional, cell-based. In short, it runs like this: as §2
In experiment [11] the target is D(1A) dopamine receptor (Homo sapiens) (UniProt P21728). Description: Agonist activity at human dopamine D1 receptor expressed in CHO cells assessed as decrease of Akt phosphorylation at Ser473 in presence of SCH23390. In kind it is functional, cell-based. An outline of the steps: as §2
For experiment [12], the target named is D(2) dopamine receptor (Homo sapiens) (UniProt P14416). The experiment in a line: Agonist activity at human dopamine D2 receptor expressed in CHO cells assessed as decrease of Akt phosphorylation at Ser473 in presence of raclopride. In kind it is functional, cell-based. An outline of the steps:
as §2

The target in experiment [13] is T1, D(3) dopamine receptor (Homo sapiens, UniProt P35462). The experiment in a line: Displacement of [3H]-raclopride from human dopamine D3 receptor high binding affinity site expressed in CHO cells. In kind it is cell-based. In short, it runs like this:
(§3)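 Membranes (0.5 mg prot/mL) from CHO cells transiently transfected with 2 μg human D3R cDNA were incubated with 4 nM [3H]-raclopride and increasing competitor for 2 h at 22 C in Tris-HCl pH 7.4 with 10 mM MgCl2. Nonspecific binding was taken with 10 μM raclopride. High- and low-affinity KD values came from a two-state dimer receptor model fit. Triplicate.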

Experiment [14] concerns the target T1, D(3) dopamine receptor. The experiment in a line: Displacement of [3H]-raclopride from human dopamine D3 receptor low binding affinity site expressed in CHO cells. In kind it is cell-based. An outline of the steps:
as §3

Experiment [15] has as its target Histamine H3 receptor (Homo sapiens) (UniProt Q9Y5N1). The experiment in a line: Displacement of [3H]-RAMH from histamine H3 receptor. In short, it runs like this: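 Membranes were incubated with 2.5 nM [3H]-RAMH for 2 h at 22 C in 50 mM Tris-HCl pH 7.4 with 10 mM MgCl2. Nonspecific binding was taken with 10 μM RAMH. Bound ligand was filtered and counted.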

Experiment [16] addresses Metabotropic glutamate receptor 1 (Homo sapiens) (UniProt Q13255). The experiment in a line: Displacement of [3H]-quisqualic acid from mGlu1 receptor. In short, it runs like this:
(§4)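 Membranes were incubated with 27 nM [3H]-quisqualic acid for 2 h at 22 C in 50 mM Tris-HCl pH 7.4 with 10 mM MgCl2. Nonspecific binding was taken with 10 μM quisqualic acid. Bound ligand was filtered and counted.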

The target of experiment [17] is Metabotropic glutamate receptor 5 (Homo sapiens) (UniProt P41594). The experiment in a line: Displacement of [3H]-quisqualic acid from mGlu5 receptor. An outline of the steps:
as §4

The target in experiment [18] is Somatostatin receptor type 5 (Homo sapiens) (UniProt P35346). The experiment in a line: Displacement of [125I]-Tyr11-somatostatin 14 from SST5 receptor. In short, it runs like this:
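Membranes were incubated with 0.1 nM [125I]-Tyr11-somatostatin 14 for 3 h at 22 C in 50 mM Tris-HCl pH 7.4 with 10 mM MgCl2. Nonspecific binding was taken with 100 nM somatostatin. Bound ligand was separated by filtration and counted.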

The target in experiment [19] is Cannabinoid receptor 1 (Homo sapiens) (UniProt P21554). The experiment in a line: Displacement of [3H]-CP55940 from CB1 receptor. An outline of the steps: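 Membranes in siliconated tubes were incubated with 0.5 nM [3H]-CP 55940 for 2 h at 22 C in Tris-HCl pH 7.4 with 10 mM MgCl2 and 1 mg/mL fatty acid-free BSA. BSA was also in the filter presoak and wash. Nonspecific binding was taken with 10 μM CP55940.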
Cannabinoid receptor 1 (Homo sapiens), sequence (P21554 whole entry): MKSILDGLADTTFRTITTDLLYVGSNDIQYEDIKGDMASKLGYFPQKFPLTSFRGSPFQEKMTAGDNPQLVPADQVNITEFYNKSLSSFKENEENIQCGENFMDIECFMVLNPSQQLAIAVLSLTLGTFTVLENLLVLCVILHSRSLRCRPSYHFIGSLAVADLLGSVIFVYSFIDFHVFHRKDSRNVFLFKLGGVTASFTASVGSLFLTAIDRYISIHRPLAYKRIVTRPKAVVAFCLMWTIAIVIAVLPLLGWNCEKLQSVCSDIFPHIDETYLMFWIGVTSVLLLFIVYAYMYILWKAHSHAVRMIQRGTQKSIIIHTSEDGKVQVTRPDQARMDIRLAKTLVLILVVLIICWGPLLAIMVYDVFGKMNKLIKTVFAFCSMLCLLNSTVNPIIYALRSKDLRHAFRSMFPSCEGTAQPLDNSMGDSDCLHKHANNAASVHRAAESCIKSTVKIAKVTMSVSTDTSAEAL

D(2) dopamine receptor (Homo sapiens), sequence (P14416 whole entry): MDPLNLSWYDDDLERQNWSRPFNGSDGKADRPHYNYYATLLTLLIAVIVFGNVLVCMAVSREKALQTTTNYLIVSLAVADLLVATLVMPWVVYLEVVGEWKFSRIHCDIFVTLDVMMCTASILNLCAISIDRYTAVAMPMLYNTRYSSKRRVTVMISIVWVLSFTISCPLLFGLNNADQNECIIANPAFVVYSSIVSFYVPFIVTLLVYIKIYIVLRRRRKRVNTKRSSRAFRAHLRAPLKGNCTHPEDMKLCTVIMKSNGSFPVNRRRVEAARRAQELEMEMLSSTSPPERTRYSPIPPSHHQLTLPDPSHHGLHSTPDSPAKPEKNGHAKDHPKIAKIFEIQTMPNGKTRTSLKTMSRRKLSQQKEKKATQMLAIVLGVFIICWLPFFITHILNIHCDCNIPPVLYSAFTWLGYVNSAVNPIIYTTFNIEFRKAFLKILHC
D(1A) dopamine receptor (Homo sapiens), sequence (P21728 whole entry): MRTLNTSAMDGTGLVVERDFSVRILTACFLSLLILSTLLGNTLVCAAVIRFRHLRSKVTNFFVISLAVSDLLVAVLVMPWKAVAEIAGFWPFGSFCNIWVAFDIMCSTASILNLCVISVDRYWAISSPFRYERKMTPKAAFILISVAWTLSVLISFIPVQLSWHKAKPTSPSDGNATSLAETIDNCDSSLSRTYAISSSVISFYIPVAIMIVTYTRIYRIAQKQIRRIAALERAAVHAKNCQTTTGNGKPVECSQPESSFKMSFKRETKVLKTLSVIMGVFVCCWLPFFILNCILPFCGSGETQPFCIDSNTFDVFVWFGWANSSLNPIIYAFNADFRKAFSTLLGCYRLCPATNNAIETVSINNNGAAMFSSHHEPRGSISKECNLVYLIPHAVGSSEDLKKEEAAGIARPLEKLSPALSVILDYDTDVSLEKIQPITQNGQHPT
T1 sequence (P35462 whole entry): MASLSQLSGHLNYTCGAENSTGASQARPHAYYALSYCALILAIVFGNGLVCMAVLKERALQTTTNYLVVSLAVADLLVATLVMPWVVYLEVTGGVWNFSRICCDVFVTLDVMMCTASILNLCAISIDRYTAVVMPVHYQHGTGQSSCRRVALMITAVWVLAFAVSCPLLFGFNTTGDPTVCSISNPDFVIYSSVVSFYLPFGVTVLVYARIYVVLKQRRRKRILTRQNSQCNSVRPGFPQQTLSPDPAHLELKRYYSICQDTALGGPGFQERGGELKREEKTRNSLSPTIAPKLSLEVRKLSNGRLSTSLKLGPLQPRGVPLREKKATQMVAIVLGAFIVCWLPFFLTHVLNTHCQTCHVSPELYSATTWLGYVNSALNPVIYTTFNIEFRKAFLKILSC
Somatostatin receptor type 5 (Homo sapiens), sequence (P35346 whole entry): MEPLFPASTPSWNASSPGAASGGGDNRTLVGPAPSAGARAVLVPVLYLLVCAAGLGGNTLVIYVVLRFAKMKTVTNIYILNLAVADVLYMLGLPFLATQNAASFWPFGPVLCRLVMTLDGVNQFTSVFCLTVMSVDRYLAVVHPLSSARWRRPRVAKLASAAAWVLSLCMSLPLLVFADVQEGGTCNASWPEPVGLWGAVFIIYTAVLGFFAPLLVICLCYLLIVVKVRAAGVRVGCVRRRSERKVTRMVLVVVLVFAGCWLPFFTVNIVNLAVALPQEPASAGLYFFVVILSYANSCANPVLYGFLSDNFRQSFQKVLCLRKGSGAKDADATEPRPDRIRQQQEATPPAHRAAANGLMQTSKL
Histamine H3 receptor (Homo sapiens), sequence (Q9Y5N1 whole entry): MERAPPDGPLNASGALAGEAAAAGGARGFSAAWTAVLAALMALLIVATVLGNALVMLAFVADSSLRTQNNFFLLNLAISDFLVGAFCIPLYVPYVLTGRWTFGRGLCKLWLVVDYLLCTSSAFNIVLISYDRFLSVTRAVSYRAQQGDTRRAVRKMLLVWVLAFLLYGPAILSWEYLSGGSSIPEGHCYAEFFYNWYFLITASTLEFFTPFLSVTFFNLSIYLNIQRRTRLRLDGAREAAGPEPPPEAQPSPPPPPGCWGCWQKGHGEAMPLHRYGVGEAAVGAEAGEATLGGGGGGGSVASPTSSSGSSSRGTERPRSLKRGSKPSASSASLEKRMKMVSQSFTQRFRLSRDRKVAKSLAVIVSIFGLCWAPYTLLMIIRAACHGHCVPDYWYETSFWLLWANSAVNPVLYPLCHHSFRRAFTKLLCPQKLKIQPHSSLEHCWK
Metabotropic glutamate receptor 5 (Homo sapiens), sequence (P41594 21-1212 limits assumed): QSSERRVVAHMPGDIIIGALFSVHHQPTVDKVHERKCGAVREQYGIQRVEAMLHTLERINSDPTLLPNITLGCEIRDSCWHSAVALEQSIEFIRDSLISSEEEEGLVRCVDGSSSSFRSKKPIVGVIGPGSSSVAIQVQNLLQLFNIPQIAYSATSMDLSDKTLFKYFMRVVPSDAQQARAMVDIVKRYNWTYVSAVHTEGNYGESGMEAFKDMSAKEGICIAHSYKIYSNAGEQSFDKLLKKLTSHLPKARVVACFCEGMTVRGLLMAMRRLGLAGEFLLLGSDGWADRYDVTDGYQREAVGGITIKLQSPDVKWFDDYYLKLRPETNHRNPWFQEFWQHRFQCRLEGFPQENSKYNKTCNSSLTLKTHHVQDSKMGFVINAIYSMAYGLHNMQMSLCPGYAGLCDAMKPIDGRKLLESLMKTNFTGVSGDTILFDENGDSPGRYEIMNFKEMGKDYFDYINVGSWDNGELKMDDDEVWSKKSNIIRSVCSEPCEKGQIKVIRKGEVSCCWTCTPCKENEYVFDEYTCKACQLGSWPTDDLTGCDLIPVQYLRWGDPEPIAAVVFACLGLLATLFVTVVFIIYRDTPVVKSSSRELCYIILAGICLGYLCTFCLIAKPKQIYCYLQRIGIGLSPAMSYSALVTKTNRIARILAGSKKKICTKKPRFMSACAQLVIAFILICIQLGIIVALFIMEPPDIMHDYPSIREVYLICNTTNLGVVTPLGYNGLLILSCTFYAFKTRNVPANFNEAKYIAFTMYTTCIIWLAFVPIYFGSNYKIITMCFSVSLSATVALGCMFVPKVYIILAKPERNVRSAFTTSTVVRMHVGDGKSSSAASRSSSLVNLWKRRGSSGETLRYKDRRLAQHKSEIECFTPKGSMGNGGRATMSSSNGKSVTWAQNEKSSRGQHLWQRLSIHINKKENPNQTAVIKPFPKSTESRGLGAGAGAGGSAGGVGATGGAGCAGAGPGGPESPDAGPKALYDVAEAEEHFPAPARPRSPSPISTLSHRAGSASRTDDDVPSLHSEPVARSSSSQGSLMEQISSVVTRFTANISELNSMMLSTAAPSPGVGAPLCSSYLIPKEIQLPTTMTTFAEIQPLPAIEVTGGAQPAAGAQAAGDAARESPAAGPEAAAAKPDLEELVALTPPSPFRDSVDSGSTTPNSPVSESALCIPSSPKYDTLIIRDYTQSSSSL
Metabotropic glutamate receptor 1 (Homo sapiens), sequence (Q13255 19-1194 limits assumed): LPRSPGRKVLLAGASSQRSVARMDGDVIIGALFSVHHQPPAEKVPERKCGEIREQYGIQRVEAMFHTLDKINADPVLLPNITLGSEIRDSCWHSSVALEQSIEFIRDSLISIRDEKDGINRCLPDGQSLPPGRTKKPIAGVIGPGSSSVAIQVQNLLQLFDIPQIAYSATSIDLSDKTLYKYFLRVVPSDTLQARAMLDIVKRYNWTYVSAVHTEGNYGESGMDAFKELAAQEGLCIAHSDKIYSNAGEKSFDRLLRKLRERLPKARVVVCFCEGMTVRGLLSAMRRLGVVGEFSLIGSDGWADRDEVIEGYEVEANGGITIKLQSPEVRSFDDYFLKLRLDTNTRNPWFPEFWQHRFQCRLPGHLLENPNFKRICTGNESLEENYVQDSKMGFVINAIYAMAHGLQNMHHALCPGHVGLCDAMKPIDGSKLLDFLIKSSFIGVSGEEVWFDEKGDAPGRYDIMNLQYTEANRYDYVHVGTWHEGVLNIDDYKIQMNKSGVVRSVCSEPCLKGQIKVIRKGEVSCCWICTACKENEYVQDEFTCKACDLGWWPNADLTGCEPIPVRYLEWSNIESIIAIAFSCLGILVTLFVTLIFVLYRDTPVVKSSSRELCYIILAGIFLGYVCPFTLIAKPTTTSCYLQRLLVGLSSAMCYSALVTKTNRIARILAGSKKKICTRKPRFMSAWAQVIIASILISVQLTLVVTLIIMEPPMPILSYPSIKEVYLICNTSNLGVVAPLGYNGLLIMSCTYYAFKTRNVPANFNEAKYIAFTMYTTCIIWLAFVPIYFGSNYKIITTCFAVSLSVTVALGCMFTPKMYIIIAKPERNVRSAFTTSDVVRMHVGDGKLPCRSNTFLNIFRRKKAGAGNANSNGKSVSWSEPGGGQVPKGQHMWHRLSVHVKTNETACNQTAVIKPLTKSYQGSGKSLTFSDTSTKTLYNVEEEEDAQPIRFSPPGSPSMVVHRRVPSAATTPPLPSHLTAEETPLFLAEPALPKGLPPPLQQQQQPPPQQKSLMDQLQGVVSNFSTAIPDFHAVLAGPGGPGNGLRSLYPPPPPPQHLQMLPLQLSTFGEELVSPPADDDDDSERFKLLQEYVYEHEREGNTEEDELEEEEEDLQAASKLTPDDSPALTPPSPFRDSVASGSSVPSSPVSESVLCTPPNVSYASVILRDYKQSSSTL

In the case of `CN1C[C@H](C(=O)N[C@@H](Cc2ccc([N+](=O)[O-])cc2)C(=O)N[C@@H](Cc2ccc(F)cc2)C(=O)N2CCCC(C(=O)NCCCCCC(=O)NCCCC[C@H](NC(=O)CCCC[C@H]3SC[C@H]4NC(=O)N[C@H]43)C(N)=O)C2)C=C2c3cccc4[nH]cc(c34)C[C@H]21` (some centres undefined), the dissociation constant Kd in experiment [1] was 56 nM; in [2], 1500 nM; in experiment [3] it was 17 nM; in experiment [4] it was 9000 nM; on D(3) dopamine receptor [13] it was 23 nM; at D(3) dopamine receptor [14] it was 93 nM. Also, the Activity entry in experiment [5], in experiment [6], in experiment [9] and in experiment [10] was “Dose-dependent effect” in each case. Further, the outcome in experiment [7], in [8], in experiment [11], in experiment [12], in [15] and in [16] was inactive. The result in experiment [17], in experiment [18] and in experiment [19] was inactive.
